PGC1a acetyl inh = lowers PGC1a acetylation signal in U2OS cells; AlphaScreen anti-acetyl-lysine; with virally co-expressed GCN5 acetyltransferase; inhibition, % at 15.6 µM; actives 0.17% (n = 350,000); AID 651687;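 active means every replicate shows inhibition of at least 40%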;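 further: 0% = neutral control wells and 100% = positive control wells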
FN deposit inh = fibronectin deposition inhibition | AH1F fibroblasts, Alexa488-fibronectin deposition fluorescence, overnight | inhibition, % at 12.6 µM | actives 0.086% (n = 350,000);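 active means mean inhibition across replicates of 30% or more, regardless of how many single replicates reach that level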;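 further: positive control wells lacked labelled fibronectin entirely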
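Assay system: AH1F fibroblasts / Quantity: 10000 cells per well / Medium: DMEM plus 2% serum, read in PBS / Reagent: labelled fibronectin 24 nM / Dosing: single dose, pinned / Times: 1 h cell attachment, overnight exposure to compound and label / Signal: fluorescence, ex 485 nm, em 525 nm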
ERAP1 HTS inh = inhibitors of human ERAP1 aminopeptidase; Q9NZ08; recombinant ERAP1, Leu-AMC fluorescence, 60 min; inhibition, % at 10.7 µM; actives 0.15% (n = 340,000); AID 652197;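 active means mean replicate inhibition of at least 30%, or all replicates individually reaching that 30% level; inactive means mean below 30% and not every replicate reaching it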;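 further: 0% = neutral control wells and 100% = L-leucinethiol positive control wells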
FGF22 binding = FGF22 (human) thermal shift binding. recombinant FGF22 thermal shift, SYPRO orange fluorescence; percent of sucrose octasulfate shift, DMSO zero. activity (Tm shift, normalised), % at 9.99 µM. actives 1.5% (n = 340,000). AID 651658;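 active means mean Tm shift, scaled 0 neutral to 100 positive control, at about 1.3% or above, every replicate too, limit read from the data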
Target sequence (Q9HCT0 whole entry, looked up): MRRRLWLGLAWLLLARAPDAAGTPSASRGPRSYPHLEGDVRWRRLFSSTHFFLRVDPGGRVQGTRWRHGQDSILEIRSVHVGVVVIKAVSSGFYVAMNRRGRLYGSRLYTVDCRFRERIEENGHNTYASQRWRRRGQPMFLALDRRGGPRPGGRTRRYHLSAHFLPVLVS
SIRT5 inh = inhibitors of human sirtuin-5 desuccinylase; Q9NXA8; Purified SirT5, succinyl-peptide AMC, trypsin-coupled fluorescence; inhibition, % at 15 µM; actives 1.1% (n = 330,000); AID 652115; in the data active means inhibition above about 15%
The depositor's hits bear a star; x = not tested or not shown. Compounds with a hit are over-represented: about 2.2% of the library has one in this group of screens.

SMILES	PGC1a acetyl inh	FN deposit inh	ERAP1 HTS inh	FGF22 binding	SIRT5 inh
Cc1cc(C(=O)Nc2cccc3c2O[C@@H](CN(C)C(=O)NC(C)C)[C@@H](C)CN([C@@H](C)CO)C3=O)n(C)n1	-6.1	3.9	1.8	-0.1	3.6
O=C(O)c1ccccc1C(=O)OC1CCCC2CCCC21 (stereo not given)	x	-6.4	-5.9	43.2*	x
COc1cc(/C=C/C(=O)O)cc(S(=O)(=O)NCCCC(=O)O)c1OC	1.3	0.3	-0.2	43.4*	-3.9
C[C@@H]1CN([C@@H](C)CO)C(=O)c2cc(C3=CCCC3)cnc2O[C@@H]1CN(C)Cc1ccccc1F	4.7	x	0.8	0.0	-0.2
O=C(CN1C(=O)NC2(CCCCC2)C1=O)N1CCc2ccccc2C1	12.1	-13.5	7.8	0.1	0.6
C[C@H](CO)N1C[C@H](C)[C@H](CN(C)S(=O)(=O)c2ccccc2)Oc2ccc(NC(=O)Nc3ccccc3)cc2C1=O	-7.5	x	0.0	0.2	-1.4
CC1=NN(C(N)=S)C(=O)C1N=Nc1cccc(C(=O)O)c1 (stereo not given)	3.5	-2.3	5.1	0.0	23.6*
COc1ccccc1C(=O)Nc1ccc2c(c1)OC[C@H](C)N(C)C[C@@H](C)[C@H](OC)CN(C)C2=O	-13.9	0.1	1.8	0.0	2.5
COc1ccc2[nH]c(=O)c(C(c3nnnn3CC3CCCO3)N3CCCCC3)cc2c1 (stereo not given)	x	-7.6	-1.4	43.0*	-9.2
Cc1noc(C)c1S(=O)(=O)Nc1ccc2c(c1)C(=O)N([C@@H](C)CO)C[C@@H](C)[C@@H](CN(C)C(=O)Nc1ccc(C(F)(F)F)cc1)O2	1.2	x	2.9	-0.5	-3.5
COc1ccccc1Nc1nc2ccc(C)cc2cc1C#N	-0.9	2.0	x	x	x
COc1cccc(C(=O)Nc2cc(S(=O)(=O)N3CCCCC3)ccc2OC)c1	-10.2	-1.1	1.2	43.4*	1.6
Cc1ccc(S(=O)(=O)N(C)C[C@@H]2Oc3c(cccc3N(C)C)C(=O)N([C@@H](C)CO)C[C@H]2C)cc1	-8.3	7.1	-0.3	-0.9	-7.2
CC(Cc1ccccc1)C(=O)NCc1ccncc1 (stereo not given)	x	3.5	0.8	0.1	-0.6
O=C(C[C@H]1C=C[C@@H](NC(=O)Nc2cc(F)ccc2F)[C@H](CO)O1)NCc1ccc2c(c1)OCO2	1.8	-1.1	-1.7	0.0	9.7
CCC(=O)Nc1ccc2c(c1)OC[C@H](C)N(CC1CCCCC1)C[C@@H](C)[C@@H](OC)CN(C)C2=O	7.3	-1.2	x	x	x
Cc1noc(C)c1NC(=O)Nc1ccc2c(c1)C(=O)N([C@@H](C)CO)C[C@H](C)[C@@H](CN(C)Cc1ccc(Cl)c(Cl)c1)OCCCC[C@H](C)O2	-4.3	x	-3.1	-0.3	15.4*
COCCN1CCN(Cc2nc(C3(c4ccc(C)cc4)CCCC3)no2)CC1	x	3.0	0.5	43.2*	3.5
O=c1oc2c(CN3CCN(CCO)CC3)c(O)ccc2cc1-c1ccccn1	-2.6	-3.1	98.5*	0.0	-127.3
Cc1noc(C)c1S(=O)(=O)Nc1ccc2c(c1)C(=O)N([C@H](C)CO)C[C@@H](C)[C@@H](CN(C)C(=O)NC1CCCCC1)OCCCC[C@H](C)O2	x	x	1.6	-1.0	1.1
CCn1nnnc1NCc1ccc(OCc2ccc(F)cc2Cl)c(OC)c1	x	7.9	3.9	43.4*	1.8
CCN1C(=O)C(CC(=O)Nc2ccc(OC)cc2)N(Cc2ccc(OC)c(OC)c2)C1=S (stereo not given)	2.5	6.9	x	x	0.6
C[C@@H]1CN([C@H](C)CO)C(=O)CCCn2cc(nn2)CO[C@@H]1CN(C)S(=O)(=O)c1ccc(C#N)cc1	-5.7	-10.5	0.0	-0.4	1.8
C[C@H]1CN([C@@H](C)CO)C(=O)Cc2cc(NC(=O)NC3CCCCC3)ccc2O[C@H]1CN(C)Cc1ccncc1	3.5	x	2.1	0.2	10.2
C[C@@H]1CN([C@H](C)CO)C(=O)c2cc(NS(=O)(=O)c3ccc(Cl)cc3)ccc2O[C@@H]1CN(C)Cc1ccc(-c2ccccc2)cc1	-2.0	19.5	1.1	0.8	29.9*
C[C@@H]1CN([C@H](C)CO)S(=O)(=O)c2ccc(/C=C/c3ccccc3)cc2O[C@H]1CN(C)C(=O)NC1CCCC1	-2.9	15.9	1.0	-0.5	15.2*
C/C(=N\NC(=O)CSc1nc2ccccc2[nH]1)c1ccncc1	0.1	-14.7	1.9	43.4*	-4.2
